# Assay outcomes: PubChem BioAssay, several laboratories
# PG9 Ab binder: small molecules binding HIV-1 gp120 antibody PG9 | TR-FRET gp120-PG9 antibody binding | inhibition, % at 6.7 µM | 360,000 compounds, 0.43% hits | AID 624416; in the data active means inhibition above about 8.5%
# CR mimetic SO: yeast age-related superoxide inhibition as caloric restriction mimetic; S. cerevisiae aged cells, superoxide DHE fluorescence; hits give low values; superoxide response (% of plate mean), % at 10 µM; 330,000 compounds, 0.18% hits;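 active means superoxide response under a set limit, about three screen SD below normal, cut at about 65% in these data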;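 further: yeast aged for seven days with compound at 30 °C before DHE staining; 100% = average MFI of all compound-treated wells on the plate with controls excluded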
# UCH37 DUB inh: blocks the human deubiquitinase UCH37; inhibition, % (concentration not given with the values); AID 588478; 330,000 compounds, 0.33% hits; purified proteasome/UCH37, Ub-AMC cleavage fluorescence; Q9Y5K5;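 active means mean inhibition over replicate wells above about 20%, limit read from the data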;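 further: 0% = compound-free wells with enzyme and 100% = wells lacking proteasome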
# Target sequence (Q9Y5K5 whole entry, looked up): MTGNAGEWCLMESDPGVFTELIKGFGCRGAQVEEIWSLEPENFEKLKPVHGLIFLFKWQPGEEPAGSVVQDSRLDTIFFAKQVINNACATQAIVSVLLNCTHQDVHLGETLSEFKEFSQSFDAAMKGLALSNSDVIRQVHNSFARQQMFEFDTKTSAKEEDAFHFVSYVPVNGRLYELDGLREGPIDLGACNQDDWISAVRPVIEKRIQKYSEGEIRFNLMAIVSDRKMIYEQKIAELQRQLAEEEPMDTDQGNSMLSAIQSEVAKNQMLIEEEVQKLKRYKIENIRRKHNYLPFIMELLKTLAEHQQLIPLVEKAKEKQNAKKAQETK
#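 Schedule: 30 min plus 25 min, room temperature / Material: human UCH37 within purified proteasomes / Technique: AMC fluorescence intensity at 355/460 nm / Buffer or medium: pH 7.4 Tris-HCl (50 mM) with ovalbumin, ATP-MgCl2, DTT / Controls: wells without proteasome as full block, compound-free enzyme plus substrate as uninhibited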
# NR1D1 modulator: modulates human Rev-erb alpha binding to DNA | P20393 | Rev-erbα–FITC-DNA binding, fluorescence polarization, 90 min | activity, % at 10 µM | 370,000 compounds, 0.79% hits | AID 1259318;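 active means activity above about 14%, limit read from the data; passing the limit was not always enough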;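 further: 0% = DMSO wells with 35 nM protein and 100% = DMSO wells with 750 nM protein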
# MIN6 prolif: induces beta-cell replication in MIN6 cells; MIN6 cells proliferation, ATPlite luminescence, 48 h; cells starved in 0.2% serum; 100% = growth in 10% serum; proliferation, % at 10 µM; 330,000 compounds, 0.29% hits;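 active means compounds whose signal lies at least 3.5 SD above the mean of all wells on their plate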;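 further: 0% = DMSO-treated cells in low-serum medium and 100% = 10% serum control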
# Rce1 inh: inhibitors of yeast Ras-converting enzyme; calls only; yeast membranes, quenched prenylated peptide cleavage fluorescence; 290,000 compounds, 0.27% hits; Q03530;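 active means fall in fluorescence gain of 50% or more versus controls, with final raw signal at or below 3038400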;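 further: plate controls were neutral control wells for no effect and wells lacking membranes for full effect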
# Target sequence (Q03530 whole entry, looked up): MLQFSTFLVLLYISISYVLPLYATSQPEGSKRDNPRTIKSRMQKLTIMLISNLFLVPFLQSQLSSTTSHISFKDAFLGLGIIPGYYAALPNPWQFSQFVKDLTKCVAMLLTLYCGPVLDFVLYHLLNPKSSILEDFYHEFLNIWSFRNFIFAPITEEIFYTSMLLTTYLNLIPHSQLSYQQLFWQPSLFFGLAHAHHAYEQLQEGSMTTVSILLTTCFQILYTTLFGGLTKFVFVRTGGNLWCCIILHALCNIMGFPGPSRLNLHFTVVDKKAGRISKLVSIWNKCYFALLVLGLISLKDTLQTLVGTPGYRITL
# Rev-erbA confirm: Rev-erb alpha (human) modulation, hit confirmation; shares compounds with NR1D1 modulator; activation, % at 25 µM; 3,000 compounds, 61% hits; Rev-erb alpha FITC-DNA binding, fluorescence polarization, 90 min;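 active means activation at or above a set limit, or at least 3 SD above the negative control mean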;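 further: 0% = 35 nM protein with DMSO and 100% = 750 nM protein high control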
# RORg counter: affects RORgamma DNA binding in a Rev-erb alpha counter-screen; purified RORgamma protein-FITC-DNA binding, fluorescence polarization; shares compounds with NR1D1 modulator; AID 1259320; IC50, µM; 910 compounds, 8% hits;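 active means Compounds whose fitted half-maximal concentration for disrupting protein-DNA binding is below 10 micromolar; the record names Rev-erb in its text, so the target is in doubt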
# * = called active by the depositor; i = inactive; nt = not tested or not shown. Only some compounds are listed: those with a hit (about 1.9% of all), similar ones and a draw of the others.
SMILES,PG9 Ab binder,CR mimetic SO,UCH37 DUB inh,NR1D1 modulator,MIN6 prolif,Rce1 inh,Rev-erbA confirm,others
c1ccc2c(c1)[nH]c1c(N3CCOCC3)ncnc12,-2,107,-11,0,0,i,nt,
COc1ccc(-c2cc(C(=O)c3c(N)n(C)c(=O)n(C)c3=O)c3ccccc3n2)cc1,-3,95,-11,5,-6,i,nt,
COc1ccc(C(=O)Nc2ccc(C(F)(F)F)n(C)c2=O)cc1,-4,106,4,47*,-2,i,32*,RORg counter=>40
CCC(CC)COC(=O)C1=C(C)NC(=O)NC1c1ccc(OC)cc1 (stereo not given),-2,106,0,21*,-1,i,20*,
COc1ccc(-c2cc(C(=O)Nc3cccnc3Cl)no2)cc1OC,0,107,-29,39*,0,i,35*,RORg counter=>40
Cc1ccccc1OCC(=O)NNC(=O)CCc1ccccc1,-3,91,5,-1,0,i,nt,
Cc1ccc(S(=O)(=O)Oc2ccc(C=N/N=C3/NC(=O)C(CC(=O)O)S3)cc2)cc1 (stereo not given),nt,nt,16,nt,nt,nt,nt,
CCCn1c(=C(C#N)C#N)sc(=C2C=Cc3ccccc3N2CC)c1=O,nt,nt,1,nt,nt,nt,nt,
O=[N+]([O-])c1ccccc1S(=O)(=O)NC1CCCCCCC1,-1,96,nt,1,-1,nt,nt,
N#CC(C(=O)NCCc1ccccc1)c1nc2ccccc2nc1N1CCOCC1 (stereo not given),0,92,-2,-3,2,i,nt,
CCc1nc(SCC(=O)NC2CCCC2)c2oc3ccccc3c2n1,-1,115,5,39*,0,i,56*,RORg counter=>40
CN(C)c1ccc(/C=C/c2cc[n+](C)cc2)cc1,-22,106,17,28*,-4,i,44*,RORg counter=>40
COc1ccc(OCC(=O)NN=C2CCc3ccccc32)cc1,nt,nt,2,nt,nt,nt,nt,
O=C(NC(=S)Nc1ccc2oc(-c3ccncc3)nc2c1)c1ccccc1F,-1,103,5,37*,-1,i,16,
Cc1cccc(OCC(=O)NCC(=O)NN=Cc2cccs2)c1,nt,nt,3,nt,nt,nt,nt,
Cc1c2c(n3c(nc4ccccc43)c1C#N)N(CCN1CCOCC1)CC2,-1,89,-448,-5,3,i,nt,
COc1ccc(-c2nnc(-c3cc4ccccc4oc3=O)o2)cc1,0,98,-248,24*,-4,i,24*,
COc1ccc(CNC(=O)C2CCC(CNS(=O)(=O)c3cccc4nsnc34)CC2)cc1 (stereo not given),1,108,3,72*,-4,i,52*,RORg counter=>40
Cc1cc(N2CCOCC2)n2nc(C(F)(F)F)c(-c3ccccc3)c2n1,0,110,-172,28*,nt,i,-2,
COc1ccc(NN=C(Oc2ccc([N+](=O)[O-])cc2)C(C)=O)cc1,nt,nt,5,nt,nt,nt,nt,
COc1ccccc1Nc1nc2c(C)cccc2cc1C#N,0,106,-15,12,1,i,nt,
Brc1ccc(Sc2cnc3ccccc3n2)cc1,7,92,1,49*,-3,i,35*,RORg counter=>40
CSc1nc(N)c(C(=O)NC2CCCCC2)s1,-1,91,8,23*,2,i,-10,
COc1ccc(-c2oc(=O)c3cc(OC)c(OC)cc3c2C#C[C@]2(O)CC[C@H]3[C@@H]4CCc5cc(OC)ccc5[C@H]4CC[C@@]32C)cc1,-1,90,-31,30*,-4,nt,3,
COc1ccc(C=NNc2cc(C)nc(NS(=O)(=O)c3ccc(C)cc3)n2)cc1,nt,nt,4,nt,nt,nt,nt,
SMILES,PG9 Ab binder,CR mimetic SO,UCH37 DUB inh,NR1D1 modulator,MIN6 prolif,Rce1 inh,Rev-erbA confirm,others
O=C(Nc1ccc(N2CCN(C(=O)c3ccco3)CC2)c(Cl)c1)c1cc2ccccc2o1,0,104,0,3,-6,i,nt,
CCCCCCNC(=O)OC12CN(C(=O)OC(C)C)N(C(=O)OC(C)C)CC1(O)CN(S(=O)(=O)c1ccc(C)cc1)C2 (stereo not given),0,nt,nt,15*,nt,nt,0,
O=[N+]([O-])c1ccc(N(c2ccccc2)c2ccccc2)cc1,6,89,-2,44*,-5,i,35*,RORg counter=>40
CCc1nc(SCC(=O)Nc2nccs2)c2oc3ccccc3c2n1,6,119,2,15*,-1,i,18*,
COc1ccc(OC)c(NC(=O)c2sc3nc(Cc4ccccc4)cc(C(F)(F)F)c3c2N)c1,-1,109,-8,82*,-2,i,29*,
C=COCCCNc1ncnc2sc(-c3ccccc3)cc12,0,95,-77,1,-7,i,nt,
CCN(CC)c1ccc(C=NNc2nc(C)cc(=O)[nH]2)cc1,nt,nt,-40,nt,nt,nt,nt,
CC(=O)N1N=C(c2ccc(Cl)cc2)CC1c1ccco1 (stereo not given),-1,99,3,-3,-3,i,nt,
COc1ccc(-n2nc3c(N4CCC(C(=O)NCc5cccc(C)c5)CC4)nnc(C)c3c2C)cc1,-4,130,-56,5,-8,i,nt,
CCN(c1ccccc1C)S(=O)(=O)c1cc2c3c(c1)CCC(=O)N3CCC2,-2,115,2,28*,6,i,41*,RORg counter=>40
C[C@H](CO)N1C[C@H](C)[C@@H](CN(C)Cc2ccccc2)Oc2c(NS(=O)(=O)c3ccccc3)cccc2C1=O,-2,89,5,-4,-2,nt,nt,
CCOC(=O)/C(C#N)=C/C=C1\C=Cc2ccccc2N1CC,-13,107,3,74*,-2,i,56*,RORg counter=7.4*
CCOc1ccc(C=NNC(=S)NC2CC3CCC2C3)cc1 (stereo not given),nt,nt,7,nt,nt,nt,nt,
O=C(CSc1nc2ccccc2nc1N1CCCCC1)NCc1ccc(Cl)cc1Cl,nt,nt,nt,47*,nt,nt,41*,RORg counter=>40
CCCCN(CCCC)c1nc2ccccc2nc1C(C#N)C(=O)NCCCOC (stereo not given),1,102,-3,69*,-5,i,11,
CCCCOC(=O)CSc1nc(N)c(C#N)c(-c2ccc(OCC)cc2)c1C#N,0,121,-1,49*,-1,i,36*,RORg counter=>40
COc1ccccc1OCC(=O)NN=C1SCC(=O)N1Cc1ccccc1,nt,nt,4,nt,nt,nt,nt,
COCCCNc1cc(C)nc2ccccc12,-1,105,2,1,-3,i,nt,
